Active and inactive are the calls of the source. No cut-off for these calls is given here.

IC50, inhibition and logP data for five compounds are collected here from ChEMBL document CHEMBL2016546, “Synthesis, characterization, molecular docking and cytotoxic activity of novel plumbagin hydrazones against breast cancer cells” (Bioorg Med Chem Lett, 2012).

The test system of one data set is MDA-MB-231. Nature of the data set: Antiproliferative activity against ER-negative human MDA-MB-231 cells after 48 hrs by MTT assay. The note with it: MDA-MB-231, 48 h. On the technique in general: Formazan colour is commonly taken as a measure of viable cells.
In a further data set the test system is MDA-MB-468. Nature of the data set: Antiproliferative activity against ER-negative human MDA-MB-468 cells after 48 hrs by MTT assay. The format is functional, cell-based. Particulars: MDA-MB-468, 48 h. The essentials:
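MDA-MB-468 cells plated at 3 × 10³/well in medium containing 10% fetal calf serum, penicillin (50 U/mL) and streptomycin, at 37 °C under 5% CO₂. DMSO-dissolved compounds were added 24 h post-seeding and exposure lasted 48 h. MTT (0.5 mg/mL) was applied for 2 h at 37 °C, then DMSO for 30 min at room temperature. Eight wells per treatment, at least three independent repeats.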

The target in data set [1] is Transcription factor p65 (Homo sapiens) (UniProt Q04206). Nature of the data set: Inhibition of NFkappaB p65 subunit expression in human MDA-MB-231 cells at 1.5 uM after 48 hrs by Western blot analysis. The format is cell-based. The essentials:
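MDA-MB-231 cells were exposed to compounds for 48 h, with a vehicle-treated control. NF-κB p65 subunit levels were detected by Western blot, using β-actin as the protein loading control.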

The test system of a further data set is MCF7. Nature of the data set: Antiproliferative activity against ER-positive human MCF7 cells after 48 hrs by MTT assay. Particulars: MCF7, 48 h.
The nature of data set [2]: Partition coefficient, log P pf the compound. The format is physicochemical. The note with it: octanol/water.

Sequence of Transcription factor p65 (Homo sapiens) (Q04206 whole entry): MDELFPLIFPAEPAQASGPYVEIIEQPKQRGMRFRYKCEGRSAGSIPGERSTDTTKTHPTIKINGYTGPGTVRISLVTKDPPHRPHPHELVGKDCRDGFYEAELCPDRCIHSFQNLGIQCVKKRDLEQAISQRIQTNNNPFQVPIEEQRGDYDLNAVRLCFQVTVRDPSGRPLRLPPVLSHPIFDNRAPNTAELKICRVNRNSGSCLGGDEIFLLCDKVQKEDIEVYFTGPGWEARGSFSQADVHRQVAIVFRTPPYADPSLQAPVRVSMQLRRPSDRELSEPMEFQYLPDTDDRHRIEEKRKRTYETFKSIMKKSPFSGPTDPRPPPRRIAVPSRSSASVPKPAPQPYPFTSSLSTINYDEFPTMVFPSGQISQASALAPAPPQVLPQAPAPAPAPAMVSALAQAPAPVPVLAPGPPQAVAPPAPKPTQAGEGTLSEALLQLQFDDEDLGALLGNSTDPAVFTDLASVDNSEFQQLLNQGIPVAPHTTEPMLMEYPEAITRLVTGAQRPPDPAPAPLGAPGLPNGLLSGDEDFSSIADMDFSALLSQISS

For the compound `CC1=CC(=O)c2c(O)cccc2C1=O` [PLUMBAGIN], the 50% inhibitory concentration (IC50) (usually the point on the concentration scale where inhibition reaches its midpoint) with MDA-MB-231 was 3500 nM; in the data set with MDA-MB-468, 2500 nM; in the data set on MCF7, 5500 nM. Moreover, the inhibition entry in data set [1] is “Active”. Besides, the log partition coefficient (logP) (commonly a log measure of how a compound divides between an organic and an aqueous phase) in data set [2] stood at 0.89.
With `CC1=C/C(=N\NC(=O)c2cccnc2)c2c(O)cccc2C1=O`, the IC50 in the data set on MDA-MB-231 turned out to be 1900 nM; with MDA-MB-468, 1900 nM; with MCF7, 2700 nM. The inhibition result in data set [1] was “Active”. Besides, the log partition coefficient (logP) in data set [2] (read-out: logP) was 3.13.
Regarding `CC1=C/C(=N\NC(=O)c2ccncc2)c2c(O)cccc2C1=O`, the IC50 came to 3300 nM in the data set on MDA-MB-231, 3300 nM in the data set on MDA-MB-468 and 6200 nM in the data set on MCF7. In data set [1], the inhibition result was “Active”. Besides, in data set [2] (read-out: logP), the log partition coefficient (logP) was found to be 2.86.
`CC1=C/C(=N\NC(=O)c2ccccc2)c2c(O)cccc2C1=O`: the concentration for half-maximal inhibition (IC50) with MDA-MB-231 is 2100 nM; with MDA-MB-468, 2000 nM; with MCF7, 2800 nM. Also, in data set [1], the inhibition entry was “Active”. Further, the logP in data set [2] (read-out: logP) was found to be 4.
The corresponding values for `CC1=C/C(=N\NC(=O)c2ccccc2O)c2c(O)cccc2C1=O` are 3800 nM, 2900 nM, 5300 nM, “Active” and 4.17.
